Data on six compounds can be found in ChEMBL document CHEMBL3992514, “Synthesis, biological characterisation and structure activity relationships of aromatic bisamidines active against Plasmodium falciparum” (Eur J Med Chem, 2017).

Series [1] can be described thus: Cmax in Swiss Webster mouse at 30 mg/kg, po. To be noted: in vivo. Format: ADME, organism-based. Also on record: dose 30 mg/kg, route oral.
Series [2] can be described thus: Half life in Swiss Webster mouse at 30 mg/kg, po. Format: ADME, organism-based. To be noted: in vivo.
A short description of series [3]: Oral bioavailability in Swiss Webster mouse at 30 mg/kg. The class given is ADME, organism-based. As to conditions: in vivo.
The next series concerns Giardia intestinalis. The experiment in a line: Antiparasitic activity against Giardia lamblia. Format: functional. To be noted: Giardia duodenalis.
The next series concerns Leishmania sp. Put plainly: Antiparasitic activity against Leishmania spp. Format: functional.
In series [4] the test system is Plasmodium falciparum. Put plainly: Antiparasitic activity against drug-resistant Plasmodium falciparum Dd2 infected in erythrocytes assessed as growth inhibition after 48 hrs by [3H]-hypoxanthine incorporation assay. The class given is functional, cell-based.
The subject of series [5] is Plasmodium falciparum. The experiment in a line: Antiparasitic activity against drug-sensitive Plasmodium falciparum 3D7 infected in erythrocytes assessed as growth inhibition after 48 hrs by SYBR green 1 dye-based flow cytometry. The class given is functional, cell-based. As to conditions: 3D7, 48 h. (In flow cytometry, cells or beads pass a laser one at a time.)
The next series relates to HEK293. Put plainly: Cytotoxicity against HEK293 cells assessed as decrease in cell viability after 24 hrs by Alamar blue assay. As to conditions: Homo sapiens, HEK293, 24 h. Format: ADME, cell-based.
Series [6] is described as follows: Cmax in Sprague-Dawley albino rat at 1 mg/kg, po. Format: ADME, organism-based. Details: dose 1 mg/kg, route oral. To be noted: in vivo.
Series [7] in a line: Half life in Sprague-Dawley albino rat at 1 mg/kg, po. Format: ADME, organism-based. As to conditions: in vivo.
The nature of series [8]: Oral bioavailability in Sprague-Dawley albino rat at 1 mg/kg. The class given is ADME, organism-based. To be noted: in vivo.
In another series the test system is Plasmodium vivax. Put plainly: Antimalarial activity against hypnozoite-stage Plasmodium vivax in infected patient assessed as cure rate at 100 mg, po bid administered for 5 days measured every 12 hrs up to day 7, and on day 10, 14, 21, and 28 by Giemsa staining-based assay relative to control. Format: functional.
For series [9], the system named is Plasmodium falciparum. The experiment in a line: Antimalarial activity against Plasmodium falciparum in infected patient assessed as cure rate at 100 mg, po bid administered for 5 days measured every 12 hrs up to day 7, and on day 10, 14, 21, and 28 by Giemsa staining-based assay relative to control. The class given is functional.
Series [10] in a line: Cytotoxicity against HEK293 cells assessed as cell viability at 50 uM after 24 hrs by Alamar blue assay relative to control. To be noted: human, read-out: Activity. Format: cell-based. The gist of the method: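 HEK293 cells kept in DMEM with 10% FCS and 5 mM glutamine at 37 °C, 5% CO2; seeded at 1.5 × 10^3 cells per well, compound added immediately at 50 µM. After 24 h AlamarBlue added, incubated a further 21 h; resorufin fluorescence read at Ex 560/Em 590 nm. Triplicates over three independent experiments.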
A general note: Resazurin is reduced to fluorescent resorufin, in cell work by metabolically active cells.

Series [11] can be described thus: Selectivity index, ratio of IC50 for HEK293 cells to IC50 for drug-resistant Plasmodium falciparum Dd2 infected in erythrocytes. As to conditions: human.
A short description of series [12]: Selectivity index, ratio of IC50 for HEK293 cells to IC50 for drug-sensitive Plasmodium falciparum 3D7 infected in erythrocytes. As to conditions: human.

In the case of `N=C(N)c1ccc(-c2ccc(-c3ccc(C(=N)N)cc3)o2)cc1` [FURAMIDINE], the peak level in series [1] (Cmax) was 8 nM. Further, in series [2], the half-life (usually the time needed for the level to fall by half in the phase considered) is 107 h. Besides, the bioavailability (in general, dose-corrected exposure relative to a reference, in per cent) in series [3] was determined as 0.2%. For the same compound, the IC50 (commonly the concentration that inhibits the measured activity by half) with Giardia intestinalis is 200 nM; in the series on Leishmania sp., 2800 nM; in the series on Plasmodium falciparum [4], 50 nM; in the series on Plasmodium falciparum [5] it was 11 nM; in the series on HEK293 it was 178000 nM.

For `CO/N=[14C](/N)c1ccc(-c2ccc(-c3ccc(/[14C](N)=N\OC)cc3)o2)cc1`, the Cmax (commonly the maximum level reached in the sampled fluid or tissue) in series [6] was 26.1 ng/mL. For the same compound, the half-life in [7] was 0.9 h. This compound also registered a bioavailability in series [8] of 11%.

For `CONC(=N)c1ccc(-c2ccc(-c3ccc(C(=N)NOC)cc3)o2)cc1` [PAFURAMIDINE], the Activity with Plasmodium vivax and in the series on Plasmodium falciparum [9] was more than 95% throughout.

As to `CCCOCc1c(-c2ccc(C(=N)N)cc2)oc(-c2ccc(C(=N)N)cc2)c1Cl`, in series [10], the viability at 24 h, 50 µM worked out at 1%. Also, the IC50 in the series with Plasmodium falciparum [4] amounted to 140 nM; with Plasmodium falciparum [5], 90 nM.

As for `CCOC(=O)Cc1cc(-c2ccc(C(=N)N)cc2)oc1-c1ccc(C(=N)N)cc1`, the values for the concentration for half-maximal inhibition (IC50) with Plasmodium falciparum [4], with Plasmodium falciparum [5] and in the series with HEK293 were 860 nM, 220 nM and 232000 nM, respectively. The selectivity ratio in series [11] was found to be 270; in [12], 1060.

As to `CSCCNC(=O)Cc1cc(-c2ccc(C(=N)N)cc2)oc1-c1ccc(C(=N)N)cc1`, the results for the concentration for half-maximal inhibition (IC50) in the series on Plasmodium falciparum [4], in the series on Plasmodium falciparum [5] and in the series on HEK293 were 5480 nM, 6090 nM and more than 50000 nM, respectively. The selectivity ratio was more than 10 in series [11] and more than 8 in [12].
